{"source": "ChEMBL document CHEMBL2407076", "about": "“cis-Restricted 3-aminopyrazole analogues of combretastatins: synthesis from plant polyalkoxybenzenes and biological evaluation in the cytotoxicity and phenotypic sea urchin embryo assays” (2013)", "key": {"[1]": {"system": "Paracentrotus lividus", "test": "Antiproliferative activity against sea urchin embryo assessed as cleavage arrest compound treated at 45 to 55 mins prior to first mitotic cycle completion and measured at 2.5 to 5.5 hrs post fertilization", "assay_type": "functional", "in_short": "(§1)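 Fertilized eggs were treated 8−20 min after fertilization. The embryos were held at room temperature in filtered seawater as a monolayer of up to 2000 embryos/mL. Compounds were given as 2-fold decreasing concentrations from a 10 mM DMSO stock diluted 10-fold in 95% EtOH, with DMSO ≤0.05% and EtOH ≤1%. Embryos were scored by light microscopy. The value is the effective threshold concentration, measured in duplicate.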"}, "[2]": {"system": "Paracentrotus lividus", "test": "Antiproliferative activity against sea urchin embryo assessed as cleavage alteration compound treated at 45 to 55 mins prior to first mitotic cycle completion and measured at 2.5 to 5.5 hrs post fertilization", "assay_type": "functional", "in_short": "as §1"}, "[3]": {"system": "OVCAR-8", "test": "Growth inhibition of human OVCAR8 cells after 48 hrs by SRB assay", "assay_type": "functional, cell-based", "in_short": "(§2)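 Tested in the NCI60 anticancer drug screen. GI50 is the concentration giving 50% cell growth inhibition. For the panel-wide line, the value is the mean GI50 across the panel.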"}, "[4]": {"system": "NCI/ADR-RES", "test": "Growth inhibition of human NCI/ADR-RES cells after 48 hrs by SRB assay", "assay_type": "functional, cell-based", "in_short": "as §2"}, "[5]": {"test": "Growth inhibition of human NCI60 cells after 48 hrs by SRB assay", "assay_type": "functional", "conditions": "NCI60, 48 h", "in_short": "as §2"}, "[6]": {"test": "Growth inhibition of human NCI60 cells at 10 uM after 48 hrs by SRB assay", "assay_type": "functional", "conditions": "NCI60, 48 h, read-out: GI", "in_short": "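Tested in the NCI60 single-dose screen at 10 μM. The value is the mean percent inhibition of cell growth across the panel.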"}, "[7]": {"system": "Paracentrotus lividus", "test": "Microtubule destabilizing activity in sea urchin embryo assessed as embryo spinning compound treated just after hatching at 8 to 10 hrs post fertilization and measured after 15 mins to 20 hrs of treatment"}, "[8]": {"system": "K562", "test": "Growth inhibition of human K562 cells after 48 hrs by SRB assay", "assay_type": "functional", "conditions": "K562, 48 h", "in_short": "as §2"}, "[9]": {"system": "SR", "test": "Growth inhibition of human SR cells after 48 hrs by SRB assay", "assay_type": "functional", "in_short": "as §2"}, "[10]": {"system": "HL-60(TB)", "test": "Growth inhibition of human HL-60(TB) cells after 48 hrs by SRB assay", "assay_type": "functional", "conditions": "HL-60, 48 h", "in_short": "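Tested in the NCI60 anticancer drug screen. HL-60(TB) is one of the leukemia lines in the panel. Value reported as GI50, the concentration needed for 50% inhibition of cell growth.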"}, "[11]": {"system": "KM12", "test": "Growth inhibition of human KM12 cells after 48 hrs by SRB assay", "assay_type": "functional", "conditions": "KM12, 48 h", "in_short": "as §2"}, "[12]": {"system": "SW-620", "test": "Growth inhibition of human SW620 cells after 48 hrs by SRB assay", "assay_type": "functional", "conditions": "SW-620, 48 h", "in_short": "as §2"}, "[13]": {"system": "OVCAR-3", "test": "Growth inhibition of human OVCAR3 cells after 48 hrs by SRB assay", "assay_type": "functional", "conditions": "OVCAR-3, 48 h", "in_short": "as §2"}, "[14]": {"system": "NCI-H522", "test": "Growth inhibition of human NCI-H522 cells after 48 hrs by SRB assay", "assay_type": "functional", "conditions": "NCI-H522, 48 h", "in_short": "as §2"}, "[15]": {"system": "MDA-MB-435", "test": "Growth inhibition of human MDA-MB-435 cells after 48 hrs by SRB assay", "assay_type": "functional", "conditions": "MDA-MB-435, 48 h", "in_short": "as §2"}}, "note": "The source made the active and inactive calls."}
{"compound": "COc1ccc(-c2[nH]nc(N)c2-c2cc(OC)c3c(c2)OCO3)cc1", "values": [{"measurement": "EC", "setting": "[1]", "value": ">4", "unit": "µM"}, {"measurement": "EC", "setting": "[2]", "value": 0.2, "unit": "µM"}, {"measurement": "growth inhibition (GI)", "setting": "[3]", "value": "Active"}, {"measurement": "growth inhibition (GI)", "setting": "[4]", "value": "Active"}, {"measurement": "GI50", "setting": "[5]", "value": 4370, "unit": "nM"}, {"measurement": "inhibition of growth at 10 µM", "setting": "[6]", "value": 46, "unit": "%"}, {"measurement": "EC", "setting": "[7]", "value": ">10", "unit": "µM"}]}
{"compound": "COc1ccc(-c2c(N)n[nH]c2-c2cc(OC)c3c(c2OC)OCO3)cc1", "values": [{"measurement": "EC", "setting": "[1]", "value": ">4", "unit": "µM"}, {"measurement": "EC", "setting": "[2]", "value": 4, "unit": "µM"}, {"measurement": "EC", "setting": "[7]", "value": ">4", "unit": "µM"}]}
{"compound": "COc1ccc(-c2c(N)n[nH]c2-c2cc3c(c(OC)c2OC)OCO3)cc1", "values": [{"measurement": "EC", "setting": "[1]", "value": ">4", "unit": "µM"}, {"measurement": "EC", "setting": "[2]", "value": ">4", "unit": "µM"}, {"measurement": "inhibition of growth at 10 µM", "setting": "[6]", "value": 3.38, "unit": "%"}, {"measurement": "EC", "setting": "[7]", "value": ">4", "unit": "µM"}]}
{"compound": "COc1ccc(-c2c(N)n[nH]c2-c2cc(OC)c3c(c2)OCO3)cc1", "values": [{"measurement": "EC", "setting": "[1]", "value": ">4", "unit": "µM"}, {"measurement": "EC", "setting": "[2]", "value": 1, "unit": "µM"}, {"measurement": "inhibition of growth at 10 µM", "setting": "[6]", "value": 18.1, "unit": "%"}, {"measurement": "EC", "setting": "[7]", "value": ">5", "unit": "µM"}]}
{"compound": "COc1ccc(-c2c(N)n[nH]c2-c2cc(OC)c3c(c2)OCCO3)cc1", "values": [{"measurement": "EC", "setting": "[1]", "value": ">4", "unit": "µM"}, {"measurement": "EC", "setting": "[2]", "value": 1, "unit": "µM"}, {"measurement": "inhibition of growth at 10 µM", "setting": "[6]", "value": 32, "unit": "%"}, {"measurement": "EC", "setting": "[7]", "value": ">5", "unit": "µM"}]}
{"compound": "COc1ccc(-c2c(N)n[nH]c2-c2cc(OC)c(OC)c(OC)c2)cc1", "values": [{"measurement": "EC", "setting": "[1]", "value": 1, "unit": "µM"}, {"measurement": "EC", "setting": "[2]", "value": 0.1, "unit": "µM"}, {"measurement": "growth inhibition (GI)", "setting": "[3]", "value": "Active"}, {"measurement": "growth inhibition (GI)", "setting": "[4]", "value": "Active"}, {"measurement": "GI50", "setting": "[8]", "value": "< 100", "unit": "nM"}, {"measurement": "GI50", "setting": "[9]", "value": "< 100", "unit": "nM"}, {"measurement": "GI50", "setting": "[5]", "value": 302, "unit": "nM"}, {"measurement": "inhibition of growth at 10 µM", "setting": "[6]", "value": 75.8, "unit": "%"}, {"measurement": "GI50", "setting": "[10]", "value": "< 100", "unit": "nM"}, {"measurement": "GI50", "setting": "[11]", "value": "< 100", "unit": "nM"}, {"measurement": "GI50", "setting": "[12]", "value": "< 100", "unit": "nM"}, {"measurement": "GI50", "setting": "[13]", "value": "< 100", "unit": "nM"}, {"measurement": "EC", "setting": "[7]", "value": ">10", "unit": "µM"}]}
{"compound": "COc1ccc(-c2[nH]nc(N)c2-c2cc3c(c(OC)c2OC)OCO3)cc1", "values": [{"measurement": "EC", "setting": "[1]", "value": ">4", "unit": "µM"}, {"measurement": "EC", "setting": "[2]", "value": ">4", "unit": "µM"}, {"measurement": "EC", "setting": "[7]", "value": ">4", "unit": "µM"}]}
{"compound": "COc1ccc(-c2[nH]nc(N)c2-c2cc(OC)c(OC)c(OC)c2)cc1", "values": [{"measurement": "EC", "setting": "[1]", "value": 0.05, "unit": "µM"}, {"measurement": "EC", "setting": "[2]", "value": 0.01, "unit": "µM"}, {"measurement": "growth inhibition (GI)", "setting": "[3]", "value": "Active"}, {"measurement": "growth inhibition (GI)", "setting": "[4]", "value": "Active"}, {"measurement": "GI50", "setting": "[14]", "value": "< 10", "unit": "nM"}, {"measurement": "GI50", "setting": "[15]", "value": "< 10", "unit": "nM"}, {"measurement": "GI50", "setting": "[5]", "value": 46, "unit": "nM"}, {"measurement": "inhibition of growth at 10 µM", "setting": "[6]", "value": 89.2, "unit": "%"}, {"measurement": "EC", "setting": "[7]", "value": 1, "unit": "µM"}]}
{"compound": "COc1ccc(-c2[nH]nc(N)c2-c2cc(OC)c3c(c2OC)OCO3)cc1", "values": [{"measurement": "EC", "setting": "[1]", "value": ">4", "unit": "µM"}, {"measurement": "EC", "setting": "[2]", "value": ">4", "unit": "µM"}, {"measurement": "EC", "setting": "[7]", "value": ">4", "unit": "µM"}]}
